Like-named read-outs stand apart in the source and are kept apart here.
Tests used:
CYP199A4 [1] = biological target: T1, CYP199A4 (Rhodopseudomonas palustris, UniProt Q2IU02); assay: Spin state shift; assay type: binding, Rhodopseudomonas palustris HaA2; settings: WT CYP199A4, 50 mM Tris pH 7.4
T1 sequence (Q2IU02 1-410): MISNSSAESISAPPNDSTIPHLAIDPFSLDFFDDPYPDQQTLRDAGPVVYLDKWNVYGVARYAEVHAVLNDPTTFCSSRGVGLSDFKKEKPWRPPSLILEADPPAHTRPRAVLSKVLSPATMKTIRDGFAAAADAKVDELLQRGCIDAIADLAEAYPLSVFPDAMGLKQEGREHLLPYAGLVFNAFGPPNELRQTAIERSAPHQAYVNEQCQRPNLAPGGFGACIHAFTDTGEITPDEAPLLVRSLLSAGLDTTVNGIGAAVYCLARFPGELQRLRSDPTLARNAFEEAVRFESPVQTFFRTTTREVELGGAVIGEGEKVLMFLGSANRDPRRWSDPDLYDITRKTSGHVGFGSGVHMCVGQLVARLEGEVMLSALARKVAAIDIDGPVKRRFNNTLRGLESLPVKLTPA
Summary of the method: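 UV-visible spectra of CYP199A4 recorded at 30±0.5 °C after substrate addition. Percentage shift from low-spin to high-spin heme estimated to approximately ±5% by a previously described method.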

CYP199A4 [2] = biological target: T1, CYP199A4; assay: Dissociation constant determination by substrate binding titration; set-up: species or system Rhodopseudomonas palustris HaA2; settings: WT CYP199A4, 50 mM Tris pH 7.4
Summary of the method: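 CYP199A4 at 0.5–1.5 μM in 50 mM Tris, pH 7.4, held at 30 °C. Substrate titrated in from 1, 10 or 100 mM ethanol stocks. Soret band peak-to-trough absorbance difference recorded over 700–250 nm. Percentage high-spin shift estimated to about ±5%. Kd fitted from the ΔA titration data.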

CYP199A4 [3] = biological target: T1, CYP199A4; assay: In vitro NADH oxidation activity assay; assay type: biochemical, Rhodopseudomonas palustris HaA2; settings: for PFR (product formation rate): HaPuR:HaPux:CYP199A4 1:10:1, 0.5 μM CYP, 50 mM Tris pH 7.4; for Coupling (percentage of NADH utilized for the formation of products): WT CYP199A4
Summary of the method: (§1)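 Turnover run at 30 °C in oxygenated 50 mM Tris, pH 7.4, with 5 μM HaPux, 0.5 μM HaPuR and 0.5 μM CYP199A4 (WT or F298V). Started with substrate at 1 mM final. Product formation rate and coupling from quantified products. H2O2 by HRP/phenol/4-aminoantipyrine assay. Mean ±S.D., n≥3.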

CYP199A4 [4] = biological target: T1, CYP199A4; assay: Product distribution of enzyme-catalyzed oxidation by HPLC / GC-MS; assay type: biochemical, Rhodopseudomonas palustris HaA2
Summary of the method: (§2)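 Products of in vitro turnovers quantified by HPLC against product-standard calibrations. Sample: 132 μL reaction mix plus 2 μL of 10 mM 9-hydroxyfluorene in ethanol as internal standard (diphenylmethane for the isopropyl substrate), then 66 μL acetonitrile. Standards made by whole-cell E. coli oxidation or borohydride reduction, or estimated from the closest analogue. Derivatized samples identified by GC-MS on a DB-5 column.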

CYP199A4 [5] = biological target: T1, CYP199A4; assay: Hydrogen peroxide uncoupling, HRP/phenol/4-aminoantipyrine assay; assay type: biochemical, Rhodopseudomonas palustris HaA2; settings: WT CYP199A4, HRP assay
Summary of the method: as §1

F298V mutant of CYP199A4 [6] = assay: Spin state shift assay with F298V mutant; assay type: binding, Rhodopseudomonas palustris HaA2
F298V mutant of CYP199A4 [7] = assay: In vitro NADH oxidation activity assay with F298V mutant; assay type: biochemical, Rhodopseudomonas palustris HaA2
Summary of the method: as §1

F298V mutant of CYP199A4 [8] = assay: Product distribution of oxidation by F298V mutant; assay type: biochemical, Rhodopseudomonas palustris HaA2
Summary of the method: as §2

CYP199A4 [9] = biological target: T1, CYP199A4; settings: WT CYP199A4, cited from earlier work; for shift to the high‐spin form of ferric CYP199A4: ref 9c, 14, 17; for HS (%), change in the heme spin state from low‐spin to high‐spin upon addition of substrate: reported previously
CYP199A4 [10] = biological target: T1, CYP199A4; settings: WT CYP199A4; reported previously; cited from earlier work
CYP199A4 [11] = biological target: T1, CYP199A4; settings: WT CYP199A4; reported previously; cited from earlier work; remark: listed apart in the source
[12] = WT CYP199A4, min^−1 abbreviates nmol.nmol‐CYP^−1.min^−1
[13] = listed as 4‐n‐propylbenzoic acid

Structure (SMILES)	HS (%), change in the heme spin state from low‐spin to high‐spin upon addition of substrate (CYP199A4 [1])	Kd (CYP199A4 [2])	PFR (product formation rate) (CYP199A4 [3])	Coupling (percentage of NADH utilized for the formation of products) (CYP199A4 [3])	product formation rate (CYP199A4 [3]; [12])	epoxide further oxidation product, share of total products (CYP199A4 [4]; WT CYP199A4, in vitro turnover)	shift to the high‐spin form of ferric CYP199A4 (CYP199A4 [9])	HS (%), change in the heme spin state from low‐spin to high‐spin upon addition of substrate (CYP199A4 [9])	Coupling (percentage of NADH utilized for the formation of products) (CYP199A4 [11])	NADH (frequency of NADH oxidation) (CYP199A4 [11])	PFR (product formation rate) (CYP199A4 [11])	other results
CC(C)Cc1ccc(C(=O)O)cc1 [4‐isobutylBA, 4‐isobutylbenzoic acid]	>95%	0.59 ± 0.03 µM	146±21 nmol.nmol‐CYP^−1.min^−1	41±5%	146 min⁻¹	–	–	–	–	–	–	–
O=C(O)c1ccc(C2CC2)cc1 [4‐cyclopropylBA, 4‐cyclopropylbenzoic acid]	≥95%	0.28 ± 0.02 µM	170±22 nmol.nmol‐CYP^−1.min^−1	45±5%	170 min⁻¹	–	–	–	–	–	–	HS (%), change in the heme spin state from low‐spin to high‐spin upon addition of substrate (CYP199A4 [1]; listed as 4‐cyclopropylbenzoic acid): ≥ 95%; NADH oxidation rate (CYP199A4 [3]; [12]): 383 min⁻¹; Cα–Cβ desaturation alkene product, share of total products (CYP199A4 [4]; WT CYP199A4, in vitro turnover): No desaturation was observed; hydrogen peroxide uncoupling (CYP199A4 [5]): ≤ 2%
CCCCc1ccc(C(=O)O)cc1 [4‐n‐butylBA, 4‐n‐butylbenzoic acid]	90%	0.39 ± 0.04 µM	67±3 nmol.nmol‐CYP^−1.min^−1	40±1%	67 min⁻¹	2%	–	–	–	–	–	unidentified minor product, share of total products (CYP199A4 [4]; WT CYP199A4, HPLC): < 2%; Cα–Cβ desaturation alkene product, share of total products (CYP199A4 [4]; WT CYP199A4, in vitro turnover): 50%; Cβ hydroxylation product, share of total products (CYP199A4 [4]; WT CYP199A4, in vitro turnover): did not generate any detectable product
CCCCCCCc1ccc(C(=O)O)cc1 [4‐n‐heptylBA, 4‐n‐heptylbenzoic acid]	≥95%	0.16 ± 0.03 µM	147±12 nmol.nmol‐CYP^−1.min^−1	53±2%	147 min⁻¹	3%	–	–	–	–	–	Coupling (percentage of NADH utilized for the formation of products) (CYP199A4 [3]; listed as 4‐n‐heptylbenzoic acid): 53%
CCCc1ccc(C(=O)O)cc1 [4‐n‐propylBA, 4‐n‐propylbenzoic acid]	≥95%	0.54 ± 0.02 µM	594±72 nmol.nmol‐CYP^−1.min^−1	86±8%	–	12%	–	–	–	–	–	HS (%), change in the heme spin state from low‐spin to high‐spin upon addition of substrate (CYP199A4 [1]; [13]): ≥ 95%; Coupling (percentage of NADH utilized for the formation of products) (CYP199A4 [3]; [13]): 86%; shift to the high‐spin form (F298V mutant of CYP199A4 [6]): ≥ 95%; NADH oxidation rate (F298V mutant of CYP199A4 [7]): 378 ± 5 min⁻¹; coupling efficiency (F298V mutant of CYP199A4 [7]): 71%; Cβ hydroxylation product 4‐(2‐hydroxypropyl)benzoic acid (F298V mutant of CYP199A4 [8]): almost none; metabolites arising from initial desaturation, share of total products (F298V mutant of CYP199A4 [8]): 73%
CC(C)c1ccc(C(=O)O)cc1 [4‐isopropylBA, 4‐isopropylbenzoic acid]	–	–	–	–	–	–	≥ 95%	≥95%	68±1%	325±36 nmol.nmol‐CYP^−1.min^−1	221±27 nmol.nmol‐CYP^−1.min^−1	Kd (CYP199A4 [10]): 0.29 ± 0.01 µM
CC(C)(C)c1ccc(C(=O)O)cc1 [4‐t‐butylBA, 4‐t‐butylbenzoic acid]	–	–	–	–	–	–	≥ 95%	≥95%	100±13%	227±4 nmol.nmol‐CYP^−1.min^−1	227±32 nmol.nmol‐CYP^−1.min^−1	–
CCc1ccc(C(=O)O)cc1 [4‐ethylBA, 4‐ethylbenzoic acid]	–	–	–	–	–	–	≥ 95%	≥95%	64±4%	812±7 nmol.nmol‐CYP^−1.min^−1	525±88 nmol.nmol‐CYP^−1.min^−1	Kd (CYP199A4 [10]): 0.34 ± 0.02 µM

— article PMC10100021 (Chemistry, an Asian Journal, 2022)
